Source: PMC6426238 (Helvetica chimica acta, 2018)

What was measured:
Caco2-cells = conditions: degraded cyanophycin dipeptides; cited from earlier work
HEK293 cells = test: cell penetration by confocal fluorescence microscopy; assay type: cell-based; conditions: FAM-labeled peptides, membrane stain R18
Method in brief: (§1)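 FAM-labelled octa-Adp derivatives (side chains as free carboxylic acids, esters or amides) were purified by preparative HPLC. Unless stated otherwise, TFA counter-ions were removed with OH-form anion-exchange resin before use.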

MCF-7 cells = test: as above; assay type: cell-based; conditions: FAM-labeled peptides, membrane stain R18
Method in brief: as §1

Plasmodium berghei = test: parasitaemia reduction after intravenous tail-vein injection to infected mice; assay type: in vivo; conditions: P. berghei-infected mice
Method in brief: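 Single intravenous injection into the tail vein of mice, either uninfected or infected with Plasmodium berghei. Test compound was given in 0.9% NaCl at 0.01 ml/g body weight, with doses in μmol/kg. Oligo-arginine TFA salts were treated with Amberlyst A-26 (OH form) resin to remove TFA. Doses refer to the free peptide unless a TFA salt is stated. Read-outs were acute signs (death and its timing, heart rate, ataxia) and parasitaemia reduction in infected mice.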

NCCCC[C@H](NC(=O)C[C@H](N)C(=O)O)C(=O)O [β-Asp-Lys]
absorption by Caco2-cells (Caco2-cells): absorbed

FAM-(Adp(OMe))8-NH2 [Compound 8]
cell permeability (CFM) (HEK293 cells): mediocre to high cell permeability
cell permeability (CFM) (MCF-7 cells): mediocre to high cell permeability

FAM-(Adp(NMe2))8-NH2 [Compound 9]
cell permeability (CFM) (HEK293 cells): mediocre to high cell permeability
cell permeability (CFM) (MCF-7 cells): mediocre to high cell permeability

O=CN(O)CCCP(=O)(O)O [Na-fosmidomycin, fosmidomycin]
Parasitaemia reduction (Plasmodium berghei; i.v. dose 1.5·10^4 μmol/kg): No parasitaemia reduction (Parasitaemia reductions < 20% must be considered non-significant in this investigation: ‘no parasitaemia reduction’)
Parasitaemia reduction (Plasmodium berghei; i.v. dose 1.5·10^6 μmol/kg): 95% Parasitaemia reduction
Parasitaemia reduction (Plasmodium berghei; i.v. dose 5·10^3 μmol/kg): No parasitaemia reduction (Parasitaemia reductions < 20% must be considered non-significant in this investigation: ‘no parasitaemia reduction’)
Parasitaemia reduction (Plasmodium berghei; i.v. dose 5·10^5 μmol/kg): 72% Parasitaemia reduction

FAM-Adp8-NH2 [Compound 7]
cell permeability (CFM) (HEK293 cells): does not enter the cells at all
cell permeability (CFM) (MCF-7 cells): does not enter the cells at all

N=C(N)NCCC[C@H](NC(=O)CC(N)C(=O)O)C(=O)O (stereo partly drawn) [H-Adp-OH, H-βAsp-αArg-OH]
absorption by Caco2-cells (Caco2-cells): absorbed
